Source: ChEMBL document CHEMBL1145460, “Novel vanilloid receptor-1 antagonists: 3. The identification of a second-generation clinical candidate with improved physicochemical and pharmacokinetic properties” (J Med Chem, 2007)
In brackets after ≈: the same amount, converted by molar mass. Activity calls are given as the source filed them. The rule behind the calls is not given here.

Legend:
[1] = molecular target: T1, Transient receptor potential cation channel subfamily V member 1 (Rattus norvegicus, UniProt O35433); assay: Inhibition of rat TRPV1 expressed in CHO cells assessed as capsaicin-induced Ca2+ influx; type: cell-based
[2] = molecular target: T1, Transient receptor potential cation channel subfamily V member 1; assay: Inhibition of rat TRPV1 expressed in CHO cells assessed as acid-induced Ca2+ influx; type: cell-based
[3] = Solubility in 0.01N HCl; type: physicochemical
Outline: (§1)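 Thermodynamic solubility determined in a high-throughput automated format; media 0.01 N HCl, PBS and simulated intestinal fluid.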

[4] = Clearance in Sprague-Dawley rat at 1 mg/kg, iv up to 6 hrs; type: ADME, organism-based; parameters: dose 1 mg/kg, route intravenous; conditions: in vivo
[5] = Volume of distribution in Sprague-Dawley rat at 1 mg/kg, iv up to 6 hrs; type: ADME, organism-based; parameters: dose 1 mg/kg, route intravenous; conditions: in vivo, read-out: Vss
[6] = AUC (0 to infinity) in Sprague-Dawley rat at 3 mg/kg, po up to 8 hrs; type: ADME, organism-based; parameters: time infinity, dose 3 mg/kg, route oral; conditions: plasma
Outline: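 Fasted male Sprague-Dawley rats were given a single oral dose of 3 mg/kg as a suspension in 5% Tween 80/Oraplus. Plasma was sampled for up to 8 h, and AUC0-∞ was reported in ng·h/mL.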

[7] = Oral bioavailability in Sprague-Dawley rat at 5 mg/kg; type: ADME, organism-based; conditions: in vivo
Outline: (§2)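 Fasted male Sprague-Dawley rats given 5 mg/kg orally as a suspension in 5% Tween 80/Oraplus; plasma sampled up to 8 h.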

[8] = Solubility in PBS; type: physicochemical; outline: as §1
Rattus norvegicus [9] = assay: Inhibition of capsaicin-induced flinching in rat at 10 mg/kg, po up to 8 hrs; type: functional, organism-based; parameters: dose 10 mg/kg
Outline: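 Rats given 10 mg/kg orally; capsaicin-induced flinching challenged at intervals up to 8 h after dosing.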

Rattus norvegicus [10] = species: Rattus norvegicus; assay: Reduction of thermal hyperalgesia in rat model of CFA-induced inflammation in assessed as minimum effective dose; type: functional; conditions: read-out: MED
Outline: (§3)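 Complete Freund's adjuvant injected to induce inflammatory thermal hyperalgesia in rats; oral dose-response, minimum effective dose determined, with corresponding plasma level measured.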

Rattus norvegicus [11] = species: Rattus norvegicus; assay: Plasma concentration in rat model of CFA-induced inflammation; type: ADME, organism-based; conditions: in vivo; outline: as §3
[12] = Clearance in Sprague-Dawley rat at 1 mg/kg, iv after 72 hrs; type: ADME, organism-based; parameters: dose 1 mg/kg, route intravenous; conditions: in vivo
[13] = Volume of distribution at steady state in Sprague-Dawley rat at 1 mg/kg, iv after 72 hrs; type: ADME, organism-based; parameters: dose 1 mg/kg, route intravenous; conditions: in vivo, read-out: Vss
[14] = Half life in Sprague-Dawley rat at 1 mg/kg, iv after 72 hrs; type: ADME, organism-based; parameters: dose 1 mg/kg, route intravenous; conditions: in vivo
[15] = AUC (0 to infinity) in Sprague-Dawley rat at 1 mg/kg, iv up to 6 hrs; type: ADME, organism-based; parameters: time infinity, dose 1 mg/kg, route intravenous; conditions: plasma
[16] = Half life in Sprague-Dawley rat at 1 mg/kg, iv; type: ADME, organism-based; parameters: dose 1 mg/kg, route intravenous; conditions: in vivo
[17] = AUC (0-inf) in Sprague-Dawley rat at 5 mg/kg, po up to 8 hrs; type: ADME, organism-based; parameters: time infinity, dose 5 mg/kg, route oral; conditions: plasma; outline: as §2
[18] = Solubility in SIF; type: physicochemical; outline: as §1
[19] = Clearance in dog at 1 mg/kg, iv; type: ADME, organism-based, Canis lupus familiaris; parameters: dose 1 mg/kg, route intravenous; conditions: in vivo
Outline: (§4)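 Fed male animals given 1 mg/kg intravenously in 80% PEG-400/H₂O.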

[20] = Volume of distribution at steady state in dog at 1 mg/kg, iv; type: ADME, organism-based, Canis lupus familiaris; parameters: dose 1 mg/kg, route intravenous; conditions: in vivo, read-out: Vss; outline: as §4
[21] = Half life in dog at 1 mg/kg, iv; type: ADME, organism-based, Canis lupus familiaris; parameters: dose 1 mg/kg, route intravenous; conditions: in vivo; outline: as §4
[22] = Oral bioavailability in dog at 3 mg/kg; type: ADME, organism-based, Canis lupus familiaris; conditions: in vivo
Outline: (§5)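 Fasted male animals dosed orally at 3 mg/kg, vehicle 10% Pluronic F108 in either Oraplus or H₂O.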

[23] = Clearance in monkey at 1 mg/kg, iv; type: ADME, organism-based, Macaca mulatta; parameters: dose 1 mg/kg, route intravenous; conditions: rhesus monkey, in vivo; outline: as §4
[24] = Volume of distribution at steady state in monkey at 1 mg/kg, iv; type: ADME, organism-based, Macaca mulatta; parameters: dose 1 mg/kg, route intravenous; conditions: rhesus monkey, in vivo, read-out: Vss; outline: as §4
[25] = Half life in monkey at 1 mg/kg, iv; type: ADME, organism-based, Macaca mulatta; parameters: dose 1 mg/kg, route intravenous; conditions: rhesus monkey, in vivo; outline: as §4
[26] = Oral bioavailability in monkey at 3 mg/kg; type: ADME, organism-based, Macaca mulatta; conditions: rhesus monkey, in vivo; outline: as §5
Rattus norvegicus [27] = assay: Suppression of capsaicin-evoked paw flinching in orally dosed rat; type: functional; conditions: po
Rattus norvegicus [28] = species: Rattus norvegicus; assay: Plasma concentration in rat with capsaicin-evoked paw flinching; type: ADME, organism-based; conditions: in vivo

T1 sequence (O35433 whole entry): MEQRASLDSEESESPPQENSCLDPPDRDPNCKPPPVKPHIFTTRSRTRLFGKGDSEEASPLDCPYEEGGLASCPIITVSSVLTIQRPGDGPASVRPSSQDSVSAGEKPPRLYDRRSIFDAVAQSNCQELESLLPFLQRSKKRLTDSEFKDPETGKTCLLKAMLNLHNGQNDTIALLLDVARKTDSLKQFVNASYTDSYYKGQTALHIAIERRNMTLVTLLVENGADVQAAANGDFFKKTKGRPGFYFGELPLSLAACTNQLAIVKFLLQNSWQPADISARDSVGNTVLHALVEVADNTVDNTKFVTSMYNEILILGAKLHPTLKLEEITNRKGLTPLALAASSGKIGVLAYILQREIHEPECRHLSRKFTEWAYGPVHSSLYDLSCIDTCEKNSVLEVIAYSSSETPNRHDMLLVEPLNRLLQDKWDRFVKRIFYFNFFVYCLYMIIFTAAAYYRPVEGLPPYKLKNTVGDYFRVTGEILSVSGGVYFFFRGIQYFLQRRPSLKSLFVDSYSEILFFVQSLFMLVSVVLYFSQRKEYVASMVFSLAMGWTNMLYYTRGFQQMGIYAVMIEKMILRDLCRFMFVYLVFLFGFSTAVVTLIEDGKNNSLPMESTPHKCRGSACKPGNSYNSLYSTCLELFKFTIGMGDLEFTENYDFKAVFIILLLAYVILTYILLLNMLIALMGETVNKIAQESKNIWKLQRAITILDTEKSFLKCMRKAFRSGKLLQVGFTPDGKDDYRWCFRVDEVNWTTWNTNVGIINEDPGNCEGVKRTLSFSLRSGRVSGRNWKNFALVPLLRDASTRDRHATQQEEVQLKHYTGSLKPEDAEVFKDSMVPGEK

SMILES: CC(=O)Nc1nc2c(Oc3cc(N4CCN(CC(F)(F)F)CC4)ncn3)cccc2s1
- IC50 [1]: 380 nM
- IC50 [2]: 120 nM
- solubility [3]: ≥ 200 µg/mL

SMILES: CC(=O)Nc1nc2c(Oc3cc(N4CCN(C(C)c5ccccc5F)CC4)ncn3)cccc2s1 (centres undefined)
- solubility [3]: ≥ 200 µg/mL
- clearance [4]: 50 mL/min/kg

SMILES: CC(=O)Nc1nc2c(Oc3cc(N4CCNCC4)ncn3)cccc2s1
- IC50 [1]: > 4000 nM
- IC50 [2]: > 4000 nM
- solubility [3]: 173 µg/mL (≈ 467 µM)

SMILES: CC(=O)Nc1nc2c(Oc3cc(-c4ccc(C(F)(F)F)cc4)ncn3)cccc2s1 [AMG-517]
- solubility [3]: < 1 µg/mL
- Vd [5]: 1.6 L/kg
- AUC(0-inf) [6]: 12500 ng·h/mL
- bioavailability [7]: 32%
- solubility [8]: < 1 µg/mL

SMILES: CC(=O)Nc1nc2c(Oc3cc(N4CCN(CCc5ccccc5)CC4)ncn3)cccc2s1
- solubility [3]: ≥ 200 µg/mL

SMILES: CC(=O)Nc1nc2c(Oc3cc(N4CCN(C(C)c5ccccc5)CC4)ncn3)cccc2s1 (centres undefined)
- solubility [3]: ≥ 200 µg/mL
- clearance [4]: 65 mL/min/kg

SMILES: CCC(c1ccccc1)N1CCN(c2cc(Oc3cccc4sc(NC(C)=O)nc34)ncn2)CC1 (centres undefined)
- solubility [3]: ≥ 200 µg/mL

SMILES: CC(=O)Nc1nc2c(Oc3cc(C4CCC(C(F)(F)F)CC4)ncn3)cccc2s1 (centres undefined)
- IC50 [1]: 350 nM
- IC50 [2]: 10 nM
- solubility [3]: 5 µg/mL (≈ 11.5 µM)

SMILES: CC(=O)Nc1nc2c(Oc3cc(N4CCN(C(c5ccccc5)c5ccccc5)CC4)ncn3)cccc2s1
- solubility [3]: 46 µg/mL (≈ 85.7 µM)

SMILES: CC(=O)Nc1nc2c(Oc3cc(N4CCOCC4)ncn3)cccc2s1
- IC50 [1]: > 4000 nM
- IC50 [2]: > 4000 nM
- solubility [3]: 32 µg/mL (≈ 86.2 µM)

SMILES: COc1ccc(C(C)N2CCN(c3cc(Oc4cccc5sc(NC(C)=O)nc45)ncn3)CC2)cc1 (centres undefined)
- solubility [3]: ≥ 200 µg/mL

SMILES: CC(=O)Nc1nc2c(Oc3cc(N4CCN([C@H](C)c5ccc(F)cc5)CC4)ncn3)cccc2s1
- Activity (Rattus norvegicus [9]): Active
- minimal effective dose (Rattus norvegicus [10]): 1 mg/kg
- Cp (Rattus norvegicus [11]): 70 ng/mL
- clearance [12]: 13.8 mL/min/kg
- Vd [13]: 2.6 L/kg
- half-life [14]: 3.8 h
- solubility [3]: ≥ 200 µg/mL
- clearance [4]: 13.3 mL/min/kg
- AUC(0-inf) [15]: 1200 ng·h/mL
- Vd [5]: 2.8 L/kg
- half-life [16]: 2.7 h
- AUC(0-inf) [17]: 3100 ng·h/mL
- bioavailability [7]: 51%
- solubility [8]: 7 µg/mL (≈ 14.2 µM)
- solubility [18]: 64 µg/mL (≈ 130 µM)
- clearance [19]: 40 mL/min/kg
- Vd [20]: 4 L/kg
- half-life [21]: 2.7 h
- bioavailability [22]: 83%
- clearance [23]: 6.67 mL/min/kg
- Vd [24]: 0.9 L/kg
- half-life [25]: 3.2 h
- bioavailability [26]: 12%
- ED50 (Rattus norvegicus [27]): 1.9 mg/kg
- Cp (Rattus norvegicus [28]): 128 ng/mL

SMILES: CC(=O)Nc1nc2c(Oc3cc(N4CCN(C(C)c5cccc(F)c5)CC4)ncn3)cccc2s1 (centres undefined)
- solubility [3]: ≥ 200 µg/mL
- clearance [4]: 53.3 mL/min/kg

SMILES: CC(=O)Nc1nc2c(Oc3cc(N4CCN(C(C)c5ccc(F)cc5)CC4)ncn3)cccc2s1 (centres undefined)
- solubility [3]: ≥ 200 µg/mL
- clearance [4]: 18.3 mL/min/kg
- AUC(0-inf) [15]: 1000 ng·h/mL
- Vd [5]: 2.9 L/kg
- half-life [16]: 2.4 h
- AUC(0-inf) [17]: 1800 ng·h/mL
- bioavailability [7]: 35%
- solubility [8]: 5 µg/mL (≈ 10.2 µM)
- solubility [18]: 34 µg/mL (≈ 69 µM)

SMILES: CC(=O)Nc1nc2c(Oc3cc(C4=CCC(C(F)(F)F)CC4)ncn3)cccc2s1 (centres undefined)
- IC50 [1]: 27 nM
- IC50 [2]: 2.4 nM
- solubility [3]: 13 µg/mL (≈ 29.9 µM)

SMILES: CC(=O)Nc1nc2c(Oc3cc(N4CCN(Cc5ccccc5)CC4)ncn3)cccc2s1
- solubility [3]: ≥ 200 µg/mL

SMILES: CC(=O)Nc1nc2c(Oc3cc(N4CCN(CC(C)(C)C)CC4)ncn3)cccc2s1
- IC50 [1]: 3 nM
- IC50 [2]: 5 nM
- solubility [3]: ≥ 200 µg/mL
- clearance [4]: 25 mL/min/kg

SMILES: CC(=O)Nc1nc2c(Oc3cc(N4CCN(C(C)C)CC4)ncn3)cccc2s1
- solubility [3]: ≥ 200 µg/mL

SMILES: CC(=O)Nc1nc2c(Oc3cc(N4CCN(c5ccccc5)CC4)ncn3)cccc2s1
- solubility [3]: 1.5 µg/mL (≈ 3.36 µM)
- clearance [4]: 16.7 mL/min/kg

SMILES: CC(=O)Nc1nc2c(Oc3cc(N4CCC(C(F)(F)F)CC4)ncn3)cccc2s1
- IC50 [1]: 330 nM
- IC50 [2]: 19 nM
- solubility [3]: 9 µg/mL (≈ 20.6 µM)

SMILES: CC(=O)Nc1nc2c(Oc3cc(N4CCN(C(C)(C)C)CC4)ncn3)cccc2s1
- IC50 [1]: 1500 nM
- IC50 [2]: > 4000 nM
- solubility [3]: ≥ 200 µg/mL

SMILES: CC(=O)Nc1nc2c(Oc3cc(N4CCN([C@@H](C)c5ccc(F)cc5)CC4)ncn3)cccc2s1
- solubility [3]: ≥ 200 µg/mL
- clearance [4]: 30 mL/min/kg
- AUC(0-inf) [15]: 550 ng·h/mL
- Vd [5]: 5.7 L/kg
- half-life [16]: 2.5 h
- AUC(0-inf) [17]: 2550 ng·h/mL
- bioavailability [7]: 93%
- solubility [8]: 31 µg/mL (≈ 62.9 µM)
- solubility [18]: 121 µg/mL (≈ 246 µM)

SMILES: CC(=O)Nc1nc2c(Oc3cc(N4CCN(C(C)c5ccc(C(F)(F)F)cc5)CC4)ncn3)cccc2s1 (centres undefined)
- IC50 [1]: 5 nM
- IC50 [2]: 1.8 nM
- solubility [3]: ≥ 200 µg/mL
- clearance [4]: 23.3 mL/min/kg
- AUC(0-inf) [15]: 720 ng·h/mL
- Vd [5]: 4.5 L/kg
- half-life [16]: 2.7 h
- AUC(0-inf) [17]: 120 ng·h/mL
- bioavailability [7]: 3%
- solubility [8]: 5 µg/mL (≈ 9.22 µM)
- solubility [18]: 121 µg/mL (≈ 223 µM)

SMILES: CC(=O)Nc1nc2c(Oc3cc(N4CCN(C(C)(C)c5ccccc5)CC4)ncn3)cccc2s1
- solubility [3]: ≥ 200 µg/mL
